Activity and IC50 data for 20 molecules are collected here from ChEMBL document CHEMBL4811253, “Flavonoid-triazolyl hybrids as potential anti-hepatitis C virus agents: Synthesis and biological evaluation” (Eur J Med Chem, 2021).

By IC50 is commonly meant the midpoint of a concentration-inhibition curve.

The structures appear in SMILES notation. Activity calls are given as the source filed them. No cut-off for these calls is given here.

Data set [1] relates to Huh-7. Put plainly: Cytotoxicity against human Huh7 cells assessed as reduction in cell viability at 100 ug/ml incubated for 72 hrs by XTT assay. The class given is cell-based. Particulars: huh-7, 72 h, dose 100 µg/ml. In outline:
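Huh7 cells (1 × 10⁴/well) seeded overnight, exposed to compound at 100 µg/mL for 72 h; viability by XTT (Cell Proliferation Kit II) per the kit instructions. Cells grown in DMEM with 10% FBS, 37 °C, 5% CO₂.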

Data set [2] has as its system Hepatitis C virus. Put plainly: Antiviral activity against HCV JFH-1 in Huh7 cells infected with supernatant from 72 hrs at 100 ug/ml compound treated Huh7 cells with HCV JFH-1 infection assessed as inhibition of HCV progeny virus production by measuring viral RNA level measured after 48 hrs post re-infection by RT-PCR analysis. The class given is functional, organism-based. Particulars: Hepacivirus hominis, Huh-7, dose 100.0 µg/ml, time 120.0 hrs. In outline: (§1)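 Huh7 cells (1 × 10⁴/well, overnight) infected with HCV at MOI 0.1 for 6 h, virus washed out, then compound for 72 h (single 100 µg/mL screen; or 1, 3, 10, 30 µM dose series). Supernatant used to reinfect fresh Huh7 cells; 48 h later total RNA column-extracted and HCV RNA quantified by real-time RT-PCR. IFNa 10 U/mL as reference.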

Data set [3] deals with Hepatitis C virus. Put plainly: Antiviral activity against HCV JFH-1 infected in Huh7 cells overexpressing mCherry-NLS-IPS protein at 100 ug/ml pre-infected with virus for 6 hrs followed by compound addition for 72 hrs by fluorescence assay. The class given is functional, organism-based. Particulars: Hepacivirus hominis, Huh-7, dose 100.0 µg/ml. The method in brief:
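Huh7 cells carrying mCherry-NLS-IPS were made by transducing them with a recombinant virus from 293T cells (VSV-G, Pol and mCherry-NLS-IPS1 plasmids). These cells were seeded at 5×10⁴ per well overnight in DMEM with 10% FBS at 37 °C and 5% CO₂, then infected with HCV JFH1 (MOI 1) for 6 h. After washing they were cultured with compound for 72 h, with sofosbuvir as positive control. The readout was microscopic imaging of red fluorescence shifting from cytoplasm to nucleus after NS3/4A cleavage.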

Data set [4] has as its system Hepatitis C virus. Put plainly: Antiviral activity against HCV JFH-1 in Huh7 cells infected with supernatant from 3 days at 30 uM of compound treated Huh7 cells with HCV JFH-1 infection assessed as reduction in HCV production by measuring viral RNA level measured after 48 hrs post re-infection by RT-PCR analysis. Particulars: Hepacivirus hominis, Huh-7, time 120.0 hrs. The class given is functional, organism-based. In outline:
as §1

The test system of data set [5] is Hepatitis C virus. Put plainly: Antiviral activity against HCV JFH-1 in Huh7 cells assessed as reduction in HCV core protein expression by Western blotting analysis. Particulars: Hepacivirus hominis, Huh-7, dose 1-100 µM. It is filed as functional, organism-based. In outline: (§2)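 Huh7 cells treated with compound at 1, 10 and 100 µM (concentrations as stated in text). Lysates in RIPA buffer, heated with Laemmli buffer at 95 °C for 10 min. Western blot probed with anti-NS3 (1/1000), anti-Core (1/3000) and anti-GAPDH (1/1000), HRP secondary antibodies, chemiluminescence detection.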
For orientation: A western blot detects proteins with antibodies after separation by electrophoresis.

Data set [6] concerns Hepatitis C virus. Put plainly: Antiviral activity against HCV JFH-1 in Huh7 cells assessed as reduction in NS3 protein expression by Western blotting analysis. The class given is functional, organism-based. Particulars: Hepacivirus hominis, Huh-7, dose 1-100 µM. The method in brief:
as §2

In data set [7] the test system is Hepatitis C virus. Put plainly: Antiviral activity against HCV JFH-1 in Huh7 cells infected with supernatant from 3 days compound treated Huh7 cells with HCV JFH-1 infection assessed as reduction in HCV production by measuring viral RNA level measured after 48 hrs post re-infection by RT-PCR analysis. It is filed as functional, organism-based. Particulars: for Activity: Hepacivirus hominis, Huh-7, time 3.0 day; for IC50: JFH-1, Huh-7. In outline:
as §1

Data set [8] concerns Hepatitis C virus. Put plainly: Antiviral activity against HCV JFH-1 infected in Huh7 cells assessed as inhibition of HCV replication at 10 uM after 72 hrs by luciferase reporter gene assay. The class given is functional, organism-based. Particulars: Hepacivirus hominis, Huh-7. The method in brief: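 Huh7 cells transfected with subgenomic JFH1 replicon carrying luciferase (SGR-Luc-JFH1), then treated with compound; luciferase activity in cell extracts read after 72 h.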
Background: In a reporter assay the amount or activity of a reporter protein is the signal.

Data set [9] concerns Hepatitis C virus. Put plainly: Antiviral activity against HCV pseudo-particle infected in human Huh-7 cells assessed as inhibition of viral entry at 10 uM incubated for 24 hrs prior to infection and measured after 48 hrs post infection by bright Glo-luciferase reporter gene assay. It is filed as functional, Hepacivirus hominis, JFH-1. More on the design: scale not given: the % may be the effect or the level left. In outline:
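Huh-7 cells (5 × 10³/well) pretreated with compound for 24 h, then infected with HCV pseudoparticles. Virus and compound washed out after 6 h of infection. Luciferase read with Bright-Glo reagent 48 h later.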

Data set [10] has as its system Hepatitis C virus. Put plainly: Antiviral activity against wild-type HCV infected in human Huh-7 cells assessed as inhibition of viral entry at 10 uM incubated for 24 hrs prior to infection and measured after 48 hrs post infection by RT-PCR. Particulars: Hepacivirus hominis, JFH-1.

Consider `Cn1cc(COc2ccc3c(c2)OC(c2ccc4c(c2)C=CC(C)(C)O4)CC3=O)nn1` (stereo not drawn), for which the Activity entry in data set [1] is recorded as “Non-Toxic”.

Turning to `CC1(C)C=Cc2cc(C3CC(=O)c4ccc(OCc5cn(Cc6ccc([N+](=O)[O-])cc6)nn5)cc4O3)ccc2O1` (stereo not drawn), in data set [1], the Activity entry is reported as “Non-Toxic”.

Regarding `CCCCCn1cc(COc2ccc3c(c2)OC(c2ccc4c(c2)C=CC(C)(C)O4)CC3=O)nn1` (stereo not drawn), the result in [2] and in [3] was Active. The Activity result in data set [1] is “Non-Toxic”.

As for `CC1(C)C=Cc2cc(C3CC(=O)c4ccc(OCc5cn(Cc6ccccc6F)nn5)cc4O3)ccc2O1` (stereo not drawn), in data set [1], the Activity entry is on record as “Non-Toxic”.

`CC1(C)C=Cc2cc(C3CC(=O)c4ccc(OCc5cn(Cc6ccccc6Cl)nn5)cc4O3)ccc2O1` (stereo not drawn): the outcome in data set [4], in data set [2], in [3] and in data set [10] was Active. Also, the Activity result is “Dose-Dependent Effect” in data set [5]; “Dose-Dependent Effect” in [6]; “Dose-Dependent Effect” in data set [7]; 34% in data set [9]; “Non-Toxic” in [1]. For the same molecule, the IC50 in [7] turned out to be 5.29 µM. Besides, the result in [8] was inactive.

For `CC1(C)C=Cc2cc(C3CC(=O)c4ccc(OCc5cn(Cc6cccc(F)c6)nn5)cc4O3)ccc2O1` (stereo not drawn), the Activity result in [1] was “Non-Toxic”.

Turning to `Cc1ccc(Cn2cc(COc3ccc4c(c3)OC(c3ccc5c(c3)C=CC(C)(C)O5)CC4=O)nn2)cc1` (stereo not drawn), the Activity result in data set [1] is on record as “Non-Toxic”.

For `COc1cc(Cn2cc(COc3ccc4c(c3)OC(c3ccc5c(c3)C=CC(C)(C)O5)CC4=O)nn2)cc(OC)c1` (stereo not drawn), in data set [1], the Activity result is on record as “Non-Toxic”.

In the case of `CC1(C)C=Cc2cc(C3CC(=O)c4ccc(OCc5cn(Cc6ccc(C(F)(F)F)cc6)nn5)cc4O3)ccc2O1` (stereo not drawn), in data set [1], the Activity entry is on record as “Non-Toxic”.

In the case of `CC1(C)C=Cc2cc(C3CC(=O)c4ccc(OCc5cn(Cc6ccc(F)cc6)nn5)cc4O3)ccc2O1` (stereo not drawn), the result in data set [4], in data set [2], in data set [3] and in data set [10] was Active. For the same molecule, the Activity entry was “Dose-Dependent Effect” in [5]; “Dose-Dependent Effect” in data set [6]; “Dose-Dependent Effect” in data set [7]; 52% in data set [9]; “Non-Toxic” in data set [1]. Besides, the 50% inhibitory concentration (IC50) in [7] amounted to 9 µM. Moreover, in data set [8], the outcome was inactive.

In the case of `CCCCCCCCCn1cc(COc2ccc3c(c2)OC(c2ccc4c(c2)C=CC(C)(C)O4)CC3=O)nn1` (stereo not drawn), the Activity result in [1] is reported as “Non-Toxic”.

Take `CC1(C)C=Cc2cc(C3CC(=O)c4ccc(OCc5cn(Cc6cc(Cl)cc(Cl)c6)nn5)cc4O3)ccc2O1` (stereo not drawn): the Activity entry in [1] is given as “Non-Toxic”.

Turning to `CC1(C)C=Cc2cc(C3CC(=O)c4ccc(OCc5cn(Cc6ccncc6)nn5)cc4O3)ccc2O1` (stereo not drawn), the Activity entry in [1] is recorded as “Toxic”.

Consider `CCCCn1cc(COc2ccc3c(c2)OC(c2ccc4c(c2)C=CC(C)(C)O4)CC3=O)nn1` (stereo not drawn), for which, in data set [1], the Activity entry is “Non-Toxic”.

As for `CC1(C)C=Cc2cc(C3CC(=O)c4ccc(OCc5cn(Cc6ccccc6)nn5)cc4O3)ccc2O1` (stereo not drawn), the Activity entry in data set [1] was “Toxic”.

Regarding `CCCCCCn1cc(COc2ccc3c(c2)OC(c2ccc4c(c2)C=CC(C)(C)O4)CC3=O)nn1` (stereo not drawn), the outcome in data set [2] and in data set [3] was Active. For the same molecule, the Activity entry in [1] is “Non-Toxic”.

In the case of `CC1(C)C=Cc2cc(C3CC(=O)c4ccc(O)cc4O3)ccc2O1` (stereo not drawn), the Activity result in data set [1] is given as “Non-Toxic”.

With `CCn1cc(COc2ccc3c(c2)OC(c2ccc4c(c2)C=CC(C)(C)O4)CC3=O)nn1` (stereo not drawn), the Activity entry in data set [1] is “Non-Toxic”.

For the molecule `COc1cccc(Cn2cc(COc3ccc4c(c3)OC(c3ccc5c(c3)C=CC(C)(C)O5)CC4=O)nn2)c1` (stereo not drawn), the Activity entry in data set [1] is “Non-Toxic”.

Take `CC1(C)C=Cc2cc(C3CC(=O)c4ccc(OCc5cn(Cc6ccc(Br)cc6)nn5)cc4O3)ccc2O1` (stereo not drawn): the outcome in [2] and in [3] was Active. The Activity entry is “Dose-Dependent Effect” in data set [5], “Dose-Dependent Effect” in data set [6] and “Non-Toxic” in data set [1].
